Compound activity (PubChem)
Beta cell apopt – inhibitors of cytokine-induced beta cell apoptosis, primary screen, luminescence; protection from apoptosis, % (no concentration beside the values); hit rate 0.8% among 300,000; INS-1E cytokine-induced death, ATP luminescence, 48 h; percent of positive-control rescue, neutral wells zero;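 active = Every replicate reaches about 75%, or at least half do and their mean reaches it too, limit read from the data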;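 also: higher means more ATP so stronger rescue from cytokine killing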
MC4R barr agon – MC4R agonists recruiting beta-arrestin, primary screen, cell-based, luminescence, agonist arm of biased-ligand search; Melanocortin receptor 4 (Homo sapiens), P32245; U2OS MC4R beta-arrestin complementation; percent of melanotan II response, DMSO zero; activation, % at 8.9 µM; hit rate 0.98% among 360,000; AID 540308, 2011;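 active = activation above a per-plate cutoff, the mean activation of sample wells on that plate plus 3 SD, cut at about 8% in these data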
CSC inhib – cancer stem cell viability inhibitors, primary screen, luminescence. hit rate 1.1% among 300,000. inhibition, % at 7.5 µM. cancer stem cell-like cells viability. AID 2717, 2010; in the data active = inhibition above about 75%; tested in HMLE shEcad cells
ANO1 block – TMEM16A chloride channel inhibitors, primary screen, cell-based, HTS | Anoctamin-1 (Mus musculus), Q8BHY3 | HEK293 TMEM16A/YFP iodide influx fluorescence, ionomycin | normalized B-score (activity score, 25-100; higher = stronger inhibition) at 10 µM | hit rate 1.2% among 310,000 | AID 588511, 2011;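 active = ratio plate-corrected score three or more library SD toward inhibition, starting fluorescence score within five deviations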;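 also: score derived from kinetic fluorescence span divided by baseline fluorescence per well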
MC4R antagonist – MC4R antagonists of cAMP signaling, primary screen, cell-based, TR-FRET, antagonist arm of biased-ligand search | MC4R-expressing cells, MTII-stimulated cAMP, LANCE TR-FRET | hit rate 0.48% among 360,000 | inhibition, % at 6.5 µM | Melanocortin receptor 4 (Homo sapiens), P32245 | AID 540295, 2011;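 active = inhibition above its plate's cutoff, the mean of tested wells on that plate plus 3 SD, cut at about 29% in these data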
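System: U2OS-MC4R stable cell line; Technique: Eu-cAMP/anti-cAMP TR-FRET, emission 671 nm; Repeats: single well per compound; Also added: Melanotan II; Dosing: one concentration, 6.5 µM nominal; Schedule: 30-min compound, 1-h challenge, 1-h detection, room temperature.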
TMEM16A act – TMEM16A chloride channel activators or potentiators, primary screen, cell-based, HTS. Anoctamin-1 (Mus musculus), Q8BHY3. HEK293 TMEM16A/YFP-H148Q/I152L, iodide quench fluorescence; stronger effect = lower value. B-score at 10 µM. hit rate 0.3% among 340,000;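 active = fluorescence-ratio B-score plate-corrected deviation score at least 3 library SD below zero, with starting fluorescence score within 5 deviations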;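 also: channel opened by trigger with iodide after compound preincubation; score built on the fluorescence ratio of max minus min over baseline; more negative score means more quench and so TMEM16A activation or potentiation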
U2OS cAMP counter – nonselective cAMP signaling inhibitors, parental cells, counter-screen for MC4R biased antagonist project, cell-based, TR-FRET, U2OS, forskolin, triplicate; shares compounds with MC4R antagonist; LANCE TR-FRET; inhibition, % at 6.5 µM; hit rate 26% among 1,600; AID 602193, 2012;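 active = mean inhibition over triplicates above the low-control well mean plus 3 SD, set per campaign, cut at about 13% in these data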;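 also: signal is single emission at 671 nm which falls as cellular cAMP rises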
MC4R antag conf – MC4R cAMP antagonists, retest, confirmation, cell-based, TR-FRET. shares compounds with MC4R antagonist. MC4R-expressing cells, MTII-stimulated cAMP. inhibition, % at 6.5 µM. hit rate 27% among 1,600. AID 602195, 2012; in the data active = inhibition above about 29%
Of the large screens only hits and unclear results are named; the others gave an inactive call (follow-up assays come after a bar, where shown). An excerpt weighted towards active compounds, which were near 3.8% of everything screened.

CCc1ccccc1OCC(=O)NNCC(=O)Nc1cccc(C#N)c1	none (no result: CSC inhib, ANO1 block)
CN(C)CCCNc1cc(O)c2ncccc2c1	none (no result: CSC inhib, ANO1 block)
CN(C)C(=O)COC(=O)[C@H](Cc1ccccc1)NC(=O)c1ccco1	MC4R antagonist 29 | U2OS cAMP counter 14 | MC4R antag conf inactive
CCCCCCC(=O)N1C/C=C\C(c2ccc(OC)cc2)N(Cc2ccc(F)cc2)C(=O)C1 (stereo unspecified)	none
CC(=O)Nc1ccc(/C(C)=N/NC(=O)c2ccccc2Cl)cc1	none
CC(C)(C)OC(=O)N1CCC(NC(=O)c2nc[nH]c2C(=O)NCC(=O)OCc2ccccc2)CC1	MC4R antagonist 34.4 | U2OS cAMP counter inactive | MC4R antag conf inactive
C=C(C)Cn1c2ccc(NC(=O)CCOCC)cc2c(=O)n1C	none (no result: Beta cell apopt, CSC inhib, ANO1 block, TMEM16A act)
Cc1cccc(NC(=O)Nc2ccc(C#N)cc2)n1	none
CCCN(CCC)S(=O)(=O)c1ccc(N2CCCC2=O)c([N+](=O)[O-])c1	none
CCN(CC)S(=O)(=O)c1cc(C(=O)Nc2nncs2)c(Cl)cc1Cl	MC4R antagonist 43 | U2OS cAMP counter 17 | MC4R antag conf 43
C(=C\c1ccccc1)/C=N/N1CCN(Cc2ccccc2)CC1	MC4R antagonist 29.9 | U2OS cAMP counter inactive | MC4R antag conf inactive
Cc1ccc(-c2cnc3n2CCCCC3)cc1	MC4R antagonist 32.5 | U2OS cAMP counter inactive | MC4R antag conf inactive
N#Cc1c([N+](=O)[O-])cc([N+](=O)[O-])cc1S(=O)(=O)Cc1ccccc1	Beta cell apopt 113, CSC inhib 125, MC4R antagonist 88 (no result: ANO1 block) | U2OS cAMP counter 34 | MC4R antag conf inactive
CCOC(=O)C1CCCN(C(=O)c2cccc([N+](=O)[O-])c2C)C1 (stereo unspecified)	MC4R antagonist 32.1 | U2OS cAMP counter inactive | MC4R antag conf inactive
CN(C)c1ccc(NC(=O)CCN2C(=O)c3cccc([N+](=O)[O-])c3C2=O)cc1	none (no result: Beta cell apopt)
COc1ccc(-c2ccc(C(=O)Nc3cccc(N(C)C)c3)c3occc23)c(C)c1	none (no result: Beta cell apopt, CSC inhib, ANO1 block, TMEM16A act)
Cc1ccc(C)c(NC(=O)COC(=O)c2cccc3c2C(=O)c2ccccc2C3=O)c1	MC4R antagonist 33.2 | U2OS cAMP counter inactive | MC4R antag conf inactive
Cc1cc(C)cc(NCc2cc(=O)oc3cc(-c4ccccc4)c(O)cc23)c1	none
Cc1nn(CC(=O)NNC(=O)c2ccccc2F)c([N+](=O)[O-])c1Br	MC4R antagonist 37.2 | U2OS cAMP counter inactive | MC4R antag conf inactive
COc1cccc2cc(C(=O)C3=C(O)C(=O)N(Cc4ccco4)C3c3cccnc3)oc12 (stereo unspecified)	MC4R antagonist 28.7 | U2OS cAMP counter 26.9 | MC4R antag conf 44.5
Cc1ccccc1N1C(=O)c2cccc([N+](=O)[O-])c2C1=O	MC4R antagonist 32.0 (no result: Beta cell apopt, CSC inhib, ANO1 block) | U2OS cAMP counter 14.4 | MC4R antag conf inactive
Cc1ccc(S(=O)(=O)NCC(=O)OCC(=O)NCc2ccco2)cc1	none (no result: ANO1 block)
COc1ccc(C2NC(C(=O)O)Cc3c2[nH]c2ccccc32)cc1CN1CCN(c2ccc(F)cc2)CC1 (stereo unspecified)	MC4R antagonist 30 | U2OS cAMP counter inactive | MC4R antag conf inactive
COCCCC1CCN(Cc2nc(Cc3ccccc3Cl)no2)CC1	none
COc1ccc(-c2nc3ccccc3[nH]2)cc1	none (no result: Beta cell apopt, CSC inhib)
Cc1ccc(Nc2nc(N/N=C/c3c[nH]c4ccccc34)nc(N3CCOCC3)n2)cc1	MC4R antagonist 31.1 (no result: CSC inhib) | U2OS cAMP counter inactive | MC4R antag conf inactive
